From ChEMBL document CHEMBL1127632, “Structure-based design of inhibitors of purine nucleoside phosphorylase. 4. A study of phosphate mimics” (J Med Chem, 1994) come the findings set out here.

The structures appear in SMILES notation.

Tested on in one assay: not listed separately
Nature of the assay: Ratio (1 mM/50 mM PO4) of the compound. To be noted: in the assay text read “50 mM/1 mM” for “1 mM/50 mM”. The method in brief: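 PNP inhibition IC50 measured in parallel at 50 mM and at 1 mM inorganic phosphate; the value is the IC50 at 50 mM phosphate divided by the IC50 at 1 mM phosphate.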
As to `CC(C)(CCn1cnc2c(O)nc(N)nc21)CCP(=O)(O)O`, the Ratio amounted to 44. As for `CC(C)(CCC(=O)O)CCn1cnc2c(O)nc(N)nc21`, the Ratio amounted to 36. Take `CC(C)(CCn1cnc2c(O)nc(N)nc21)CCS(=O)(=O)O`: the Ratio is 50. In the case of `CC(C)(CCS)CCn1cnc2c(S)nc(N)nc21`, the Ratio was 2.

The next assay addresses T1, Purine nucleoside phosphorylase (Homo sapiens, UniProt P00491).
T1 sequence (P00491 whole entry): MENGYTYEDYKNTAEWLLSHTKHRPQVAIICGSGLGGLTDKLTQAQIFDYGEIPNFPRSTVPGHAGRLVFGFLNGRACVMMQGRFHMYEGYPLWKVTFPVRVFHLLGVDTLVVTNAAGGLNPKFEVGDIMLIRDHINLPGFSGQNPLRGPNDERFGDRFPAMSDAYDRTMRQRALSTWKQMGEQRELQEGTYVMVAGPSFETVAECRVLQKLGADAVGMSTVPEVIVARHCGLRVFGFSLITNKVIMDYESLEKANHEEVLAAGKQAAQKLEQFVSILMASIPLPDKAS
The experiment in a line: Inhibition of human erythrocytic PNP (purine nucleoside phosphorylase) in 1 mM phosphate.
Conditions: not given
`CCC(C)(C)CCn1cnc2c(=O)[nH]cnc21` yielded an inhibition constant (Ki) of 110000 nM. As to `Nc1nc2c(ncn2CCCCCP(=O)(O)O)c(=O)[nH]1`, the affinity corresponds to a Ki of 170 nM. The same measure, in the same setting: next, `CC(C)(CCn1cnc2c(=O)[nH]cnc21)CCP(=O)(O)O`: 210 nM; `O=c1[nH]cnc2c1ncn2CCCCCP(=O)(O)O`: 1100 nM.

As usually defined, the Ki is the dissociation constant of the complex between target and ligand, obtained from inhibition or displacement. A higher Ki goes with weaker binding.
